Screens from PubChem.
STAT3 blocker – reduces IL-6 driven STAT3 reporter signal | U3A cells, IL-6 STAT3-luciferase reporter, luminescence; host cell line lacks STAT1 | inhibition, % at 5.5 µM | hit rate 0.89% among 190,000 | AID 862;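 active means inhibition above the mean inhibition across all screened compounds plus 3 SD, cut at about 44% in these data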;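 further: 0% = DMSO only wells and 100% = 100 µM nifuroxazide control wells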
NF-kB expr up – compounds increasing NF-kB expression in human neuronal cells. NF-kB reporter expression; hits give high values. fold change at 12.5 µM. hit rate 1.6% among 190,000. AID 1239; in the data active means fold change above about 3.3
STAT3 activator – activators of IL-6 induced STAT3 signaling | U3A cells, IL-6 STAT3-luciferase reporter, luminescence; 100% = signal with IL-6 EC80 alone | activation (% of control), % at 5.6 µM | hit rate 0.91% among 190,000 | AID 871;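 active means activation above the screen-wide mean of compound activation plus 3 SD, cut at about 130% in these data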;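 further: 0% = background luminescence of wells with medium and substrate only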
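Material: STAT1-lacking human U3A cells, STAT3 luciferase reporter | Benchmarks: IL-6-only wells as 100% reference | Probe or stimulus: IL-6 (33 ng/mL) | Timing: Compound 1 h, then IL-6 6 h at 37 °C | Detection: Luminescence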
STAT1 activator – activators of IFN-gamma induced STAT1 signaling | hit rate 2.6% among 200,000 | NIH 3T3 STAT1-luciferase reporter, luminescence; 100% = IFN-gamma alone, no compound | activation (% of control), % at 5.5 µM;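 active means activation above the screen-wide mean activation plus 3 SD, cut at about 130% in these data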;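 further: raw ratio to IFN-gamma control signal so 100% means no change and 0% no light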
STAT1 inh-1 – STAT1 signaling inhibition. NIH 3T3 STAT1-luciferase reporter, IFN-gamma, luminescence. inhibition, % at 5.5 µM. hit rate 0.35% among 200,000;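 active means inhibition above a set limit, the mean inhibition across all tested compounds plus 3 SD, cut at about 34% in these data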;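 further: 0% = IFN-gamma with DMSO and 100% = IFN-gamma with 300 µM nifuroxazide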
APP 5'UTR act – activates APP 5'UTR luciferase reporter | activation, % at 2 µM | hit rate 1% among 190,000 | SH-SY5Y APP 5'UTR luciferase reporter, luminescence; zero percent = DMSO vehicle wells;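 active means activation above a set limit, based on mean plus 3 SD of controls, cut at about 140% in these data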
STAT1 inh-2 – STAT1 inhibition, confirmation assay; AID 1263; inhibition, % at 5.5 µM; shares compounds with STAT1 inh-1; NIH 3T3 STAT1-luciferase reporter, IFN-gamma, luminescence; hit rate 55% among 200;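 active means triplicate mean inhibition exceeding the hit cutoff computed for the primary STAT1 screen, cut at about 35% in these data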;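 further: 0% = DMSO with IFN-gamma and 100% = 300 µM nifuroxazide with IFN-gamma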
NFkB inh STAT1ct – counter-screen for STAT1 inhibitors: NF-kappaB inhibition. shares compounds with STAT1 inh-1. hit rate 30% among 200. AID 1303. inhibition, % at 5.7 µM. HEK293T NF-kB luciferase reporter, TNF-alpha induced, luminescence;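 active means inhibition above the mean of solvent-only control wells plus 3 SD of those wells, cut at about 15% in these data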;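 further: 0% = DMSO with TNF-alpha and 100% = MG-132 control with TNF-alpha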
STAT3 inh 2 – STAT3 inhibition in STAT1 inhibitor counter-screen; shares compounds with STAT1 inh-1; U3A cells, IL-6 STAT3 luciferase reporter, luminescence; cells lacking STAT1; inhibition, % at 5.7 µM; hit rate 20% among 200;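 active means inhibition above the mean of solvent-only control wells plus 3 SD, set per campaign, cut at about 25% in these data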;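 further: 0% = IL-6 plus DMSO and 100% = IL-6 plus nifuroxazide control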
Active calls of the source: *; . = not tested or not shown. Sampled rows, rich in hits. Any-hit rate of the full collection: about 4.9%.

SMILES | STAT3 blocker | NF-kB expr up | STAT3 activator | STAT1 activator | STAT1 inh-1 | APP 5'UTR act | STAT1 inh-2 | NFkB inh STAT1ct | STAT3 inh 2
CS(=O)(=O)Nc1ccc(C2=NN(C(=O)c3ccco3)C(c3cccc(F)c3)C2)cc1 (stereo not drawn) | 20.2 | 0.86 | 90.5 | 47.5 | 56.0* | 7.7 | 29.2 | -10.4 | 13.1
CS(=O)(=O)c1nc(-c2ccco2)cc(C(F)(F)F)n1 | 3.7 | 1.08 | 103.3 | 64.2 | 39.3* | 0.5 | 40.1* | -15.1 | -5.8
CC(=O)Nc1ccc(NC(=O)c2ccccc2S(=O)(=O)c2ccc([N+](=O)[O-])cc2)cc1 | 11.6 | 1.27 | 93.3 | 91.2 | 7.8 | -26.9 | . | . | .
COc1ccc(-n2c(SCc3cccnc3)nc3c(c2=O)SCC3)cc1OC | 8.3 | 0.77 | 94.4 | 57.9 | 44.5* | 6.7 | 34.7* | 10.2 | -23.1
N#CCCn1cc(/C=N/NC(N)=S)c(-c2ccc(-c3ccccc3)cc2)n1 | 6.1 | 0.77 | 96.3 | 107.8 | -9.6 | 3.8 | . | . | .
C=CCc1cccc(/C=N/NC(=O)C(C)Nc2ccc(C)cc2)c1O (stereo not drawn) | 8.2 | 0.69 | 93.9 | 94.2 | 6.5 | -33.3 | . | . | .
COc1ccc(-c2csc(N3C(=O)C4C5c6ccccc6C(c6ccccc65)[C@@H]4C3=O)n2)cc1 (stereo partly drawn) | -3.3 | 0.97 | 103.1 | 101.5 | -1.6 | -18.0 | . | . | .
COCCn1c(-c2ccc(-c3ccc([N+](=O)[O-])cc3Br)o2)nc2c1c(=O)[nH]c(=O)n2CC(C)C | -8.6 | 1.02 | 112.9 | 91.2 | 9.2 | -0.9 | . | . | .
N=c1c2c(n(Cc3ccc(F)cc3)c3c1CCC3)CCCC2 | 25.0 | 0.66 | 82.3 | 91.0 | 9.2 | -7.7 | . | . | .
Cc1ccc(-c2cc(C(F)F)nc(S(C)(=O)=O)n2)cc1 | 12.3 | 1.01 | 93.6 | 69.8 | 33.4 | -1.4 | 28.6 | -25.2 | -6.7
CC(C)c1nnc(NC(=O)CCS(=O)(=O)c2nc(-c3cccs3)cc(C(F)(F)F)n2)s1 | 6.8 | 1.05 | 96.3 | 66.5 | 36.7* | 28.1 | 43.5* | 15.5* | 6.4
Cc1cccc(N2CC(O)(c3cccs3)[N+]3=C2CCCC3)c1C (stereo not drawn) | 4.4 | 1.26 | 100.3 | 62.4 | 38.7* | 5.2 | 30.9 | -5.5 | 0.3
O=[N+]([O-])c1cc(Cl)cc(/C=N/Nc2nc3ccccc3s2)c1O | -28.7 | 1.01 | 128.0 | 113.4 | -16.8 | 22.4 | . | . | .
CCC(CC)NC(=O)c1cc([N+](=O)[O-])ccc1N1CCOCC1 | 0.9 | 0.97 | 98.0 | 102.2 | -2.4 | 1.2 | . | . | .
CCOc1ccc(-c2nc(CSCC(=O)NCc3ccco3)c(C)o2)cc1 | 0.4 | 0.19 | 103.3 | 16.6 | 89.6* | -48.5 | 90.7* | 49.1* | 1.0
CCOC(=O)CS(=O)(=O)c1nc(-c2ccc(F)cc2)cc(C(F)(F)F)n1 | 8.8 | 1.38 | 97.9 | 67.0 | 34.4* | -60.7 | 46.0* | 21.6* | 13.4
COCC(C)NC(=O)CCS(=O)(=O)c1nc(-c2ccc(OC)cc2)cc(C(F)(F)F)n1 (stereo not drawn) | 7.5 | 2 | 97.4 | 60.8 | 42.9* | 10.9 | 50.9* | -1.1 | 9.3
O=C(Oc1c(CN2CCOCC2)cc(Cl)c2cccnc12)c1ccccc1Cl | 5.1 | 1.69 | 95.7 | 98.6 | 1.6 | -53.1 | . | . | .
O=C(N/N=C/C1CC=CCC1)c1ccc(O)cc1O (stereo not drawn) | 7.8 | 1.63 | 93.6 | 93.6 | 7.3 | 47.3 | . | . | .
O=C(C1CCC(CNS(=O)(=O)c2cccc3nsnc23)CC1)N1CCN(c2ccccn2)CC1 (stereo not drawn) | 6.7 | 0.48 | 95.7 | 66.4 | 35.2* | 7.3 | 25.2 | -3.3 | 7.3
COc1cc(CC(=O)OCC(=O)Nc2ccc(S(=O)(=O)N3CCCC3)cc2)cc(OC)c1OC | 0.4 | 1.31 | 106.2 | 100.5 | -0.6 | 18.5 | . | . | .
Cn1c(C(=O)N2CCN(c3ccc([N+](=O)[O-])cc3)CC2)cc2c(=O)[nH]c3ccccc3c21 | 18.6 | 1.08 | 87.4 | 51.9 | 50.9* | -2.3 | 34.5* | 5.3 | 7.7
Cc1ccc(/C=C2\SC(=S)N(CCCC(=O)Nc3ccccn3)C2=O)cc1 | 43.3 | 0.4 | 64.5 | 64.7 | 38.4* | -55.3 | 40.1* | 44.5* | 46.0*
